Laboratory results published in ChEMBL document CHEMBL1136983, “Synthesis, cleavage, and antifungal activity of a number of novel, water-soluble ester prodrugs of antifungal triazole CS-758” (Bioorg Med Chem Lett, 2009).
One block for each compound: values may come before it. Calls of active or inactive are those of the source. No cut-off for these calls is given here.

How the values were obtained:
[1] = Solubility in water; assay type: physicochemical
[2] = test system: Liver microsomes; assay: Metabolic stability in human liver microsomes assessed as formation of (2R,3R)-3-((2R,5r)-2-((1E,3E)-4-(4-cyano-2-fluorophenyl)buta-1,3-dienyl)-1,3-dioxan-5-ylthio)-2-(2,4-difluorophenyl)-1-(1H-1,2,4-triazol-1-yl)butan-2-yl 2-hydroxyacetate after 120 mins; assay type: ADME, Microsome; details: 2 h
[3] = test system: Liver microsomes; assay: Metabolic stability in human liver microsomes assessed as formation of (2R,3R)-3-((2R,5r)-2-((1E,3E)-4-(4-cyano-2-fluorophenyl)buta-1,3-dienyl)-1,3-dioxan-5-ylthio)-2-(2,4-difluorophenyl)-1-(1H-1,2,4-triazol-1-yl)butan-2-yl 2-hydroxyacetate after 30 mins; assay type: ADME, Microsome; details: 0.5 h
[4] = Bioavailability in rat at 2 mg/kg, iv; assay type: ADME, organism-based; details: in vivo
Summary of the method: (§1)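 Rats received a single iv dose of prodrug at 2 mg/kg, and plasma CS-758 was followed over time (average of three rats). Bioavailability (%) = AUC of CS-758 after iv prodrug / AUC of CS-758 after iv CS-758 dissolved in polyethylene glycol solution × 100.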

[5] = Cmax in rat at 2 mg/kg, iv; assay type: ADME, organism-based; design: dose 2 mg/kg, route intravenous; details: in vivo; summary of the method: as §1
[6] = test system: Candida albicans; assay: Antifungal activity against Candida albicans SANK 51486 infected in mouse at 0.2 to 20 mg/kg, iv administered 2 hrs post infection measured after 24 hrs; assay type: functional, organism-based
Summary of the method: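 Mouse systemic Candida albicans infection, challenge 4.2 × 10⁵ CFU/mouse. Single dose 2 h after challenge, at 0.2, 2 or 20 mg/kg, vehicle controls. Kidney viable cell counts taken at 24 h. Mean + S.E., n = 8 per group, significance at p<0.05 and p<0.001.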

[7] = test system: Rattus norvegicus; assay: Half life in rat assessed as CS-758 elimination at 2 mg/kg, iv; assay type: ADME, organism-based; design: dose 2 mg/kg, route intravenous; details: in vivo; summary of the method: as §1

SMILES: C[C@@H](S[C@H]1CO[C@H](/C=C/C=C/c2ccc(C#N)cc2F)OC1)[C@@](Cn1cncn1)(OC(=O)COP(=O)([O-])O)c1ccc(F)cc1F.[Na+]
- Activity [2]: Active
- solubility [1]: > 10000 µg/mL
- Activity [3]: Active

SMILES: C[C@@H](S[C@H]1CO[C@H](/C=C/C=C/c2ccc(C#N)cc2F)OC1)[C@@](Cn1cncn1)(OC(=O)COC(=O)CCC(=O)[O-])c1ccc(F)cc1F.[Na+]
- Activity [2]: Active
- solubility [1]: > 10000 µg/mL
- Activity [3]: Active

SMILES: C[C@@H](S[C@H]1CO[C@H](/C=C/C=C/c2ccc(C#N)cc2F)OC1)[C@](O)(Cn1cncn1)c1ccc(F)cc1F [EMBECONAZOLE]
- Cmax [5]: 1300 ng/mL
- bioavailability [4]: 3.3%

SMILES: C[C@@H](S[C@H]1CO[C@H](/C=C/C=C/c2ccc(C#N)cc2F)OC1)[C@@](Cn1cncn1)(OP(=O)([O-])O)c1ccc(F)cc1F.[Na+]
- Activity [6]: Active
- solubility [1]: > 30000 µg/mL
- t1/2 [7]: 5.7 h

Next, values leading:

- solubility [1]: < 1000 µg/mL
SMILES: C[C@@H](S[C@H]1CO[C@H](/C=C/C=C/c2ccc(C#N)cc2F)OC1)[C@@](Cn1cncn1)(OC(=O)CN(C)C)c1ccc(F)cc1F

- solubility [1]: > 10000 µg/mL
- bioavailability [4]: 3.3%
SMILES: C[C@@H](S[C@H]1CO[C@H](/C=C/C=C/c2ccc(C#N)cc2F)OC1)[C@@](Cn1cncn1)(OC(=O)C[N+](C)(C)C)c1ccc(F)cc1F.[Cl-]

- solubility [1]: < 1000 µg/mL
SMILES: C[C@@H](S[C@H]1CO[C@H](/C=C/C=C/c2ccc(C#N)cc2F)OC1)[C@@](Cn1cncn1)(OC(=O)CCN)c1ccc(F)cc1F

- solubility [1]: < 1000 µg/mL
SMILES: C[C@@H](S[C@H]1CO[C@H](/C=C/C=C/c2ccc(C#N)cc2F)OC1)[C@@](Cn1cncn1)(OC(=O)CN)c1ccc(F)cc1F

- solubility [1]: < 1000 µg/mL
SMILES: C[C@@H](S[C@H]1CO[C@H](/C=C/C=C/c2ccc(C#N)cc2F)OC1)[C@@](Cn1cncn1)(OC(=O)CO)c1ccc(F)cc1F
